ChEMBL document CHEMBL5223184, “Structure-Based Design of Glycosylated Oxytocin Analogues with Improved Selectivity and Antinociceptive Activity” (ACS Med Chem Lett, 2023)
Active and inactive are the calls of the source. Bridge positions count the residues as written; N and C are the ends. Square brackets hold non-standard residues; d marks the D form. Peptide text beside a SMILES is read from it. * marks the point of attachment. X1 = OC[C@H]1O[C@@H](O[C@H]2[C@H](O)[C@@H](O)[C@H](*)O[C@@H]2CO)[C@H](O)[C@@H](O)[C@H]1O; βGlc = OC[C@H]1O[C@@H](*)[C@H](O)[C@@H](O)[C@@H]1O; Dap = NC[C@H](N)C(=O)O; Aib = CC(C)(N)C(=O)O

Experiments:
Mus musculus = assay: Antinociceptive activity against CD-1 mouse assessed as pain relief at 10 mg/kg, iv measured after 2 hrs by tail flick test; format: functional, organism-based
How it was run: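 Male CD-1 mice dosed at 10 mg/kg by intravenous injection into the tail vein. Vehicle, oxytocin and morphine groups run alongside. Tail flick in 52 °C water with a 10 s cutoff. Mean ± SEM, N = 5 mice/group.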

Oxytocin receptor = target: T1, Oxytocin receptor (Homo sapiens, UniProt P30559); assay: Activation of human 3X-HA N-tagged OTR expressed in CHO-K1 cells incubated for 10 mins by cell Western assay; format: cell-based
T1 sequence (P30559 whole entry): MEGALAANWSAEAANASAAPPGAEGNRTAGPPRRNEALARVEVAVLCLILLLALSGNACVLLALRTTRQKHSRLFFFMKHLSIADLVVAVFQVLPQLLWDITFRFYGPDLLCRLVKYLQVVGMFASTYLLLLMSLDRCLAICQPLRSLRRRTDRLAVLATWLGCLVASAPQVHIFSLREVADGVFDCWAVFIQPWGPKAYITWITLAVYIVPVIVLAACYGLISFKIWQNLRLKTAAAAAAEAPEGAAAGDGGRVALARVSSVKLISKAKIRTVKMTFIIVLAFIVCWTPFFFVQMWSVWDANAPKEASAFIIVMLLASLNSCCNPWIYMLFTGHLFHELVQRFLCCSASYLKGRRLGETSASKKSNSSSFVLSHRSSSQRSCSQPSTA
How it was run: (§1)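 In-cell Western read-out of ERK MAPK activation in CHO cells expressing the human receptor (OTR, AVP1a or AVP1b). Potency reported as mean ± SEM of N = 3 independent experiments.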

Vasopressin V1a receptor = Vasopressin V1a receptor (Homo sapiens, UniProt P37288); assay: Activation of human 3X-HA N-tagged AVP1a expressed in CHO-K1 cells incubated for 10 mins by cell Western assay; format: cell-based; how it was run: as §1
Vasopressin V1a receptor, sequence (P37288 whole entry): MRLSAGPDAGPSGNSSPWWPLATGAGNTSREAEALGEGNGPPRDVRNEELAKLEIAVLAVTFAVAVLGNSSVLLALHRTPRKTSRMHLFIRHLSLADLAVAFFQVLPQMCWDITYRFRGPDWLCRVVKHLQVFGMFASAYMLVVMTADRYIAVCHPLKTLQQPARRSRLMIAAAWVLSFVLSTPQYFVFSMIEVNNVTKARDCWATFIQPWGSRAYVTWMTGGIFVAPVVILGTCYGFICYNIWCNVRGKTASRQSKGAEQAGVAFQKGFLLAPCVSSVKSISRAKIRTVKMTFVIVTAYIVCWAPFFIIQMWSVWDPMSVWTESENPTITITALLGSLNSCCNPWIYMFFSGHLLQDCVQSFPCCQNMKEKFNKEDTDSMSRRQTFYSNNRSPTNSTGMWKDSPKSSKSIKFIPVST

Vasopressin V1b receptor = target: T2, Vasopressin V1b receptor (Homo sapiens, UniProt P47901); assay: Activation of human 3X-HA N-tagged AVP1b expressed in CHO-K1 cells incubated for 10 mins by cell Western assay; format: cell-based; how it was run: as §1
T2 sequence (P47901 whole entry): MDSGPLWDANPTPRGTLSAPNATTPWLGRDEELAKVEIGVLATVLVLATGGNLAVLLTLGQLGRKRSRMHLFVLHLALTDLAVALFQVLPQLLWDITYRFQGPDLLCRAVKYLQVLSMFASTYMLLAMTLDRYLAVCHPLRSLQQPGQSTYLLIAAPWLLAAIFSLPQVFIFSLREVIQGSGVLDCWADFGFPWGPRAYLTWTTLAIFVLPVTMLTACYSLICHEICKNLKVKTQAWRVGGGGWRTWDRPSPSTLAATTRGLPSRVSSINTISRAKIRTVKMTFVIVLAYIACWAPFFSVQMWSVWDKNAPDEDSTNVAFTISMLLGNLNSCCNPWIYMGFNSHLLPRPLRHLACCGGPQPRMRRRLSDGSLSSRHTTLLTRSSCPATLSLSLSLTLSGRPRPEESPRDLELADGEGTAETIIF

| Structure (SMILES) | Activity (Mus musculus) | EC50 (Oxytocin receptor; cho-k1) [nM] | EC50 (Vasopressin V1a receptor) | EC50 (Vasopressin V1b receptor) | EC50 (Oxytocin receptor) [nM] |
| --- | --- | --- | --- | --- | --- |
| CN1CC[C@]23c4c5ccc(O)c4O[C@H]2[C@@H](O)C=C[C@H]3[C@H]1C5 | Active |  |  |  |  |
| CC[C@H](C)[C@@H]1NC(=O)[C@H](Cc2ccc(O)cc2)NC(=O)[C@@H](N)CC(=O)NC[C@@H](C(=O)N2CCC[C@H]2C(=O)NC(C)(C)C(=O)N[C@H](CO[C@@H]2O[C@H](CO)[C@@H](O)[C@H](O)[C@H]2O)C(N)=O)NC(=O)[C@H](CC(N)=O)NC(=O)[C@H](CCC(N)=O)NC1=O |  | 0.28 | Not Active | Not Active |  |
| CC[C@H](C)[C@@H]1NC(=O)[C@H](Cc2ccc(O)cc2)NC(=O)[C@@H](N)CSSC[C@@H](C(=O)N2CCC[C@H]2C(=O)N[C@@H](CC(C)C)C(=O)NCC(N)=O)NC(=O)[C@H](CC(N)=O)NC(=O)[C@H](CCC(N)=O)NC1=O | inactive |  |  |  |  |
| CC[C@H](C)[C@@H]1NC(=O)[C@H](Cc2ccc(O)cc2)NC(=O)[C@@H](N)CC(=O)NC[C@@H](C(=O)N2CCC[C@H]2C(=O)N[C@@H](CC(C)C)C(=O)NCC(=O)N[C@@H](CO[C@@H]2O[C@H](CO)[C@@H](O[C@@H]3O[C@H](CO)[C@H](O)[C@H](O)[C@H]3O)[C@H](O)[C@H]2O)C(N)=O)NC(=O)[C@H](CC(N)=O)NC(=O)[C@H](CCC(N)=O)NC1=O (H-DYIQN[Dap]PLGS(X1)-NH2; lactam 1-6) |  |  | Not Active | Not Active | 160 |
| CC[C@H](C)[C@@H]1NC(=O)[C@H](Cc2ccc(O)cc2)NC(=O)[C@@H](N)CC(=O)NC[C@@H](C(=O)N2CCC[C@H]2C(=O)N[C@@H](CC(C)C)C(=O)N[C@@H](CO[C@@H]2O[C@H](CO)[C@@H](O[C@@H]3O[C@H](CO)[C@H](O)[C@H](O)[C@H]3O)[C@H](O)[C@H]2O)C(N)=O)NC(=O)[C@H](CC(N)=O)NC(=O)[C@H](CCC(N)=O)NC1=O (H-DYIQN[Dap]PLS(X1)-NH2; lactam 1-6) |  |  | Not Active | Not Active | 0.54 |
| CC[C@H](C)[C@@H]1NC(=O)[C@H](Cc2ccc(O)cc2)NC(=O)[C@@H](N)CCC(=O)NC[C@@H](C(=O)N2CCC[C@H]2C(=O)N[C@@H](CC(C)C)C(=O)N[C@@H](CO[C@@H]2O[C@H](CO)[C@@H](O)[C@H](O)[C@H]2O)C(N)=O)NC(=O)[C@H](CC(N)=O)NC(=O)[C@H](CCC(N)=O)NC1=O (H-EYIQN[Dap]PLS(βGlc)-NH2; lactam 1-6) |  |  | Not Active | Not Active | 0.73 |
| CC[C@H](C)[C@@H]1NC(=O)[C@H](Cc2ccc(O)cc2)NC(=O)[C@@H](N)CCC(=O)NC[C@@H](C(=O)N2CCC[C@H]2C(=O)NC(C)(C)C(=O)NCC(=O)N[C@@H](CO[C@@H]2O[C@H](CO)[C@@H](O)[C@H](O)[C@H]2O)C(N)=O)NC(=O)[C@H](CC(N)=O)NC(=O)[C@H](CCC(N)=O)NC1=O | Active |  | Not Active | Not Active | 0.06 |
| CC[C@H](C)[C@@H]1NC(=O)[C@H](Cc2ccc(O)cc2)NC(=O)[C@@H](N)CCC(=O)NC[C@@H](C(=O)N2CCC[C@H]2C(=O)NC(C)(C)C(=O)N[C@@H](CO[C@@H]2O[C@H](CO)[C@@H](O)[C@H](O)[C@H]2O)C(N)=O)NC(=O)[C@H](CC(N)=O)NC(=O)[C@H](CCC(N)=O)NC1=O (H-EYIQN[Dap]P[Aib]S(βGlc)-NH2; lactam 1-6) |  |  | Not Active | Not Active | 220 |
| CC[C@H](C)[C@@H]1NC(=O)[C@H](Cc2ccc(O)cc2)NC(=O)[C@@H](N)CC(=O)NC[C@@H](C(=O)N2CCC[C@H]2C(=O)N[C@@H](CC(C)C)C(=O)NCC(N)=O)NC(=O)[C@H](CC(N)=O)NC(=O)[C@H](CCC(N)=O)NC1=O (H-DYIQN[Dap]PLG-NH2; lactam 1-6) | Active |  | Not Active | Not Active |  |
| CC[C@H](C)[C@@H]1NC(=O)[C@H](Cc2ccc(O)cc2)NC(=O)[C@@H](N)CCC(=O)NC[C@@H](C(=O)N2CCC[C@H]2C(=O)N[C@@H](CC(C)C)C(=O)NCC(N)=O)NC(=O)[C@H](CC(N)=O)NC(=O)[C@H](CCC(N)=O)NC1=O (H-EYIQN[Dap]PLG-NH2; lactam 1-6) |  |  | Not Active | Not Active |  |
